Data: ChEMBL document CHEMBL4406880, “Design, synthesis, and bioactivity of dihydropyrimidine derivatives as kinesin spindle protein inhibitors” (Bioorg Med Chem, 2019)

Legend:
Assay type in all cases: functional
SR = experiment: Growth inhibition of human SR cells assessed as growth percentage at 10 uM incubated for 48 hrs by sulforhodamine B assay relative to control; conditions: read-out: Activity
In short: (§1)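 NCI-60 single-dose screen. Cells were grown in RPMI 1640 with 5% FBS and 2 mM L-glutamine and plated at 5,000–40,000 cells/well. After an overnight preincubation at 37 °C in 5% CO2, compound was added at a final 10 µM from a DMSO stock, with DMSO/PBS controls. After 48 h, cells were TCA-fixed and stained with 0.4% SRB, and absorbance was read at 515 nm. Growth is given as a percentage of untreated control.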

EKVX = experiment: Growth inhibition of human EKVX cells assessed as growth percentage at 10 uM incubated for 48 hrs by sulforhodamine B assay relative to control; conditions: read-out: Activity
In short: (§2)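 NCI-60 one-dose screen: cells in RPMI 1640 with 5% FBS and 2 mM L-glutamine, plated at 5,000–40,000 cells/well and preincubated 24 h at 37 °C, 5% CO2. Compound is added from a DMSO stock to a final 10 µM and incubated 48 h. Cells are TCA-fixed and stained with sulforhodamine B, read at 515 nm. Output is % growth versus untreated control, with a time-zero plate.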

HOP-62 = experiment: Growth inhibition of human HOP62 cells assessed as growth percentage at 10 uM incubated for 48 hrs by sulforhodamine B assay relative to control; conditions: HOP-62, 48 h, read-out: Activity
In short: (§3)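 NCI-60 one-dose screen. Cells in RPMI 1640 with 5% FBS and 2 mM L-glutamine, seeded at 5,000–40,000 cells/well according to doubling time, and preincubated overnight at 37 °C, 5% CO2. A time-zero plate was TCA-fixed at drug addition. Compound from DMSO stock, final 10 µM, 48 h; DMSO vehicle controls. Fixation with TCA, 10% final (16% for suspension cells). SRB stain, Tris solubilization, A515. Result given as % growth versus untreated cells.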

HOP-92 = experiment: Growth inhibition of human HOP92 cells assessed as growth percentage at 10 uM incubated for 48 hrs by sulforhodamine B assay relative to control; conditions: HOP-92, 48 h, read-out: Activity; in short: as §3
NCI-H23 = experiment: Growth inhibition of human NCI-H23 cells assessed as growth percentage at 10 uM incubated for 48 hrs by sulforhodamine B assay relative to control; conditions: NCI-H23, 48 h, read-out: Activity; in short: as §3
NCI-H322M = experiment: Growth inhibition of human NCI-H322M cells assessed as growth percentage at 10 uM incubated for 48 hrs by sulforhodamine B assay relative to control; conditions: read-out: Activity; in short: as §3
NCI-H460 = experiment: Growth inhibition of human NCI-H460 cells assessed as growth percentage at 10 uM incubated for 48 hrs by sulforhodamine B assay relative to control; conditions: NCI-H460, 48 h, read-out: Activity; in short: as §3
NCI-H522 = experiment: Growth inhibition of human NCI-H522 cells assessed as growth percentage at 10 uM incubated for 48 hrs by sulforhodamine B assay relative to control; conditions: NCI-H522, 48 h, read-out: Activity; in short: as §3
HCC 2998 = experiment: Growth inhibition of human HCC2998 cells assessed as growth percentage at 10 uM incubated for 48 hrs by sulforhodamine B assay relative to control; conditions: HCC 2998, 48 h, read-out: Activity; in short: as §2
KM12 = experiment: Growth inhibition of human KM12 cells assessed as growth percentage at 10 uM incubated for 48 hrs by sulforhodamine B assay relative to control; conditions: KM12, 48 h, read-out: Activity; in short: as §3
SF-268 = experiment: Growth inhibition of human SF268 cells assessed as growth percentage at 10 uM incubated for 48 hrs by sulforhodamine B assay relative to control; conditions: SF-268, 48 h, read-out: Activity; in short: as §1
SF-295 = experiment: Growth inhibition of human SF295 cells assessed as growth percentage at 10 uM incubated for 48 hrs by sulforhodamine B assay relative to control; conditions: SF-295, 48 h, read-out: Activity; in short: as §1
SNB-19 = experiment: Growth inhibition of human SNB19 cells assessed as growth percentage at 10 uM incubated for 48 hrs by sulforhodamine B assay relative to control; conditions: SNB-19, 48 h, read-out: Activity; in short: as §1
Malme-3M = experiment: Growth inhibition of human MALME-3M cells assessed as growth percentage at 10 uM incubated for 48 hrs by sulforhodamine B assay relative to control; conditions: read-out: Activity; in short: as §3
SK-MEL-2 = experiment: Growth inhibition of human SK-MEL-2 cells assessed as growth percentage at 10 uM incubated for 48 hrs by sulforhodamine B assay relative to control; conditions: SK-MEL-2, 48 h, read-out: Activity; in short: as §1
SK-MEL-28 = experiment: Growth inhibition of human SK-MEL-28 cells assessed as growth percentage at 10 uM incubated for 48 hrs by sulforhodamine B assay relative to control; conditions: SK-MEL-28, 48 h, read-out: Activity; in short: as §1
UACC-257 = experiment: Growth inhibition of human UACC257 cells assessed as growth percentage at 10 uM incubated for 48 hrs by sulforhodamine B assay relative to control; conditions: UACC-257, 48 h, read-out: Activity; in short: as §1
OVCAR-3 = experiment: Growth inhibition of human OVCAR3 cells assessed as growth percentage at 10 uM incubated for 48 hrs by sulforhodamine B assay relative to control; conditions: OVCAR-3, 48 h, read-out: Activity; in short: as §3
OVCAR-4 = experiment: Growth inhibition of human OVCAR4 cells assessed as growth percentage at 10 uM incubated for 48 hrs by sulforhodamine B assay relative to control; conditions: OVCAR-4, 48 h, read-out: Activity; in short: as §3
OVCAR-5 = experiment: Growth inhibition of human OVCAR5 cells assessed as growth percentage at 10 uM incubated for 48 hrs by sulforhodamine B assay relative to control; conditions: OVCAR-5, 48 h, read-out: Activity; in short: as §1
OVCAR-8 = experiment: Growth inhibition of human OVCAR8 cells assessed as growth percentage at 10 uM incubated for 48 hrs by sulforhodamine B assay relative to control; conditions: OVCAR-8, 48 h, read-out: Activity; in short: as §1
NCI/ADR-RES = experiment: Growth inhibition of human NCI/ADR-RES cells assessed as growth percentage at 10 uM incubated for 48 hrs by sulforhodamine B assay relative to control; conditions: read-out: Activity; in short: as §3
786-0 = experiment: Growth inhibition of human 786-0 cells assessed as growth percentage at 10 uM incubated for 48 hrs by sulforhodamine B assay relative to control; conditions: 786-0, 48 h, read-out: Activity; in short: as §2
A498 = experiment: Growth inhibition of human A498 cells assessed as growth percentage at 10 uM incubated for 48 hrs by sulforhodamine B assay relative to control; conditions: A498, 48 h, read-out: Activity; in short: as §2
ACHN = experiment: Growth inhibition of human ACHN cells assessed as growth percentage at 10 uM incubated for 48 hrs by sulforhodamine B assay relative to control; conditions: read-out: Activity; in short: as §2
MDA-MB-231 = experiment: Growth inhibition of human MDA-MB-231 cells assessed as growth percentage at 10 uM incubated for 48 hrs by sulforhodamine B assay relative to control; conditions: MDA-MB-231, 48 h, read-out: Activity; in short: as §3
T47D = experiment: Growth inhibition of human T47D cells assessed as growth percentage at 10 uM incubated for 48 hrs by sulforhodamine B assay relative to control; conditions: read-out: Activity; in short: as §1

| Compound | growth at 10 µM (SR) [%] | growth at 10 µM (EKVX) [%] | growth at 10 µM (HOP-62) [%] | growth at 10 µM (HOP-92) [%] | growth at 10 µM (NCI-H23) [%] | growth at 10 µM (NCI-H322M) [%] | growth at 10 µM (NCI-H460) [%] | growth at 10 µM (NCI-H522) [%] | growth at 10 µM (HCC 2998) [%] | growth at 10 µM (KM12) [%] | growth at 10 µM (SF-268) [%] | growth at 10 µM (SF-295) [%] | growth at 10 µM (SNB-19) [%] | growth at 10 µM (Malme-3M) [%] | growth at 10 µM (SK-MEL-2) [%] | growth at 10 µM (SK-MEL-28) [%] | growth at 10 µM (UACC-257) [%] | growth at 10 µM (OVCAR-3) [%] | growth at 10 µM (OVCAR-4) [%] | growth at 10 µM (OVCAR-5) [%] | also measured |
| --- | --- | --- | --- | --- | --- | --- | --- | --- | --- | --- | --- | --- | --- | --- | --- | --- | --- | --- | --- | --- | --- |
| O=C1NC2=C(C(=O)c3ccccc32)C(c2ccc3c(c2)OCO3)N1 (racemic) | 110 | 97.4 | 96.1 | 99 | 104 | 111 | 113 | 90.7 | 107 | 111 | 97.4 | 103 | 97.9 | 106 | 108 | 114 | 100 | 115 | 116 | 105 | growth at 10 µM (OVCAR-8): 102%; growth at 10 µM (NCI/ADR-RES): 109%; growth at 10 µM (786-0): 106%; growth at 10 µM (A498): 112%; growth at 10 µM (ACHN): 104%; growth at 10 µM (MDA-MB-231): 109%; growth at 10 µM (T47D): 95% |
| COCCOC(=O)C1=C(C)NC(=S)NC1c1ccc2c(c1)OCO2 (racemic) | 95.5 | 105 | 98 | 108 | 96.2 | 101 | 112 | 94.3 | 110 | 100 | 97.4 | 105 | 100 | 108 | 93 | 114 | 90.2 | 111 | 103 | 109 | growth at 10 µM (OVCAR-8): 102%; growth at 10 µM (NCI/ADR-RES): 103%; growth at 10 µM (786-0): 107%; growth at 10 µM (A498): 96.1%; growth at 10 µM (ACHN): 106%; growth at 10 µM (MDA-MB-231): 105%; growth at 10 µM (T47D): 94.8% |
| CC1=C(C(=O)OCc2ccccc2)C(c2ccc3c(c2)OCO3)NC(=O)N1 (racemic) | 104 | 95.8 | 114 | 92.3 | 101 | 104 | 109 | 87.7 | 116 | 105 | 99.8 | 95.3 | 96.1 | 101 | 101 | 110 | 103 | 119 | 91 | 106 | growth at 10 µM (OVCAR-8): 101%; growth at 10 µM (NCI/ADR-RES): 97.7%; growth at 10 µM (786-0): 99.1%; growth at 10 µM (A498): 105%; growth at 10 µM (ACHN): 99.4%; growth at 10 µM (MDA-MB-231): 104%; growth at 10 µM (T47D): 89.2% |
| CC1=C(C(=O)c2ccccc2)C(c2ccc3c(c2)OCO3)NC(=S)N1 (racemic) | 6.28 | 73.5 | 51.8 | 92.3 | 48 | 67.7 | 8.05 | 38.3 | 62.2 | 20 | 75.8 | 51.2 | 63.8 | 54.5 | 60.5 | 70.9 | 57.2 | 12.9 | 82.3 | 72.5 | growth at 10 µM (OVCAR-8): 46.7%; growth at 10 µM (NCI/ADR-RES): 43.3%; growth at 10 µM (786-0): 58.9%; growth at 10 µM (A498): -12.5%; growth at 10 µM (ACHN): 45.5%; growth at 10 µM (MDA-MB-231): 79.1%; growth at 10 µM (T47D): 67.9% |
